Results of several laboratories.
Lines come from different studies, so protocols differ.
Target: TGF-beta receptor type-2 (TGFBR2, Homo sapiens, UniProt P37173)

CNCc1ccccc1-c1csc([C@H](C)Nc2nc(C)nc3cc(OC)c(OC)cc23)c1 — remaining binding (cell-free assay, competition with immobilised ligand; 1 µM): 97%
CNC(=O)[C@@H]1CC[C@@H](n2c(-c3ccc4cnccc4c3)nc3ccc(C(=O)NCc4cccc(C(N)=O)c4)cc32)C1 — remaining binding (binding, competition with immobilised ligand; 1 µM): 100%
F[C@@H]1CCN(c2nccc(-c3cnn4ncccc34)n2)C1 — remaining binding (binding; 1 µM): 100%
COc1cccc(CNC(=O)c2nc3scc(COCc4ccc(C(=O)O)cc4)c3c(=O)[nH]2)c1 — remaining binding (cell-free assay, competition with immobilised ligand; 1 µM): 97%
C=CC(=O)N1CCC(C(=O)NCC(=O)N2CCN(c3nc(-c4cnc(N)nc4C(F)F)nc(N4CCOCC4)n3)CC2)CC1 — remaining binding (binding, competition with immobilised ligand; 1 µM): 88%
COc1ncc2cc3ccccc3nc2c1C#N — remaining binding (cell-free assay, competition with immobilised ligand; 5 µM): 100%
CC1=C(C#N)[C@@H](c2ccc3[nH]nc(C)c3c2)C(C#N)=C(c2ccc(Cl)cc2)N1 — remaining binding (cell-free assay, competition with immobilised ligand; 1 µM): 74.6%
CCN1CCN(Cc2ccc(C(=O)Nc3ccc(C)c(Oc4ccc5c(c4)CC(=O)N5)c3)cc2C(F)(F)F)CC1 — remaining binding (binding, competition with immobilised ligand; 1 µM): 100%
C[C@@H]1CCN(c2nccc(-c3cnn4ncccc34)n2)C1 — remaining binding (binding; 1 µM): 100%
O=C(c1ccc(Nc2ncc(Cl)c(-c3ccc(Cl)s3)n2)cc1)N1CCC(N2CCCC2)CC1 — remaining binding (binding, competition with immobilised ligand; 1 µM): 100%
CC1=C(C#N)C(c2ccc3c(c2)c(NC(=O)c2ccccc2C)nn3C)C(C#N)=C(C)N1 — remaining binding (cell-free assay, competition with immobilised ligand; 1 µM): 99%
Cc1cnn2ncc(-c3ccnc(N(C)C)n3)c2c1 — remaining binding (binding; 1 µM): 80%
O=C(NCCCN1CCOCC1)c1ccc(Nc2ncc(Cl)c(-c3ccc(Cl)s3)n2)cc1 — remaining binding (binding, competition with immobilised ligand; 1 µM): 100%
COc1cc(-c2cn(C3CCc4c(F)cccc4N(CC(F)(F)F)C3=O)nn2)ccc1-n1cnc(C)c1 (stereo not drawn) — remaining binding (cell-free assay, competition with immobilised ligand; 1 µM): 100%
CN(C)c1ncc(F)c(-c2cnn3ncccc23)n1 — remaining binding (binding; 1 µM): 100%
Cc1cnc(Nc2ccc(C(=O)N3CCC(N4CCCC4)CC3)cc2)nc1-c1cc2ccccc2s1 — remaining binding (binding, competition with immobilised ligand; 1 µM): 61%
O=C1CCc2cc(Nc3cc(OC4CCOCC4)c([N+](=O)[O-])cc3Cl)ccc2N1 — remaining binding (cell-free assay, competition with immobilised ligand; 1 µM): 98%
N[C@H]1CCN(c2nccc(-c3cnn4ncccc34)n2)C1 — remaining binding (binding; 1 µM): 86%
O=C(Nc1c[nH]nc1C(=O)NC1CCNCC1)c1cc(F)cc(F)c1 — remaining binding (binding, competition with immobilised ligand; 1 µM): 90%
COc1cnc(Nc2cccc(S(N)(=O)=O)c2)nc1N1CCN(c2ccccc2)C(=O)C1 — remaining binding (binding, competition with immobilised ligand; 1 µM): 100%
CN(C)c1nccc(-c2cnn3ncccc23)n1 — remaining binding (binding; 1 µM): 73%
